Screens (PubChem)
S100A4 inh HTS: inhibitors of S100A4-myosin IIA peptide binding, primary screen, biochemical, fluorescence polarization, TAMRA-MyoIIA peptide; inhibition, % at 10.7 µM; Protein S100-A4 (Homo sapiens), P26447; 360,000 tested, 0.14% active;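 active means mean inhibition of at least 70% across replicates, with every replicate also reaching that level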
Target sequence (P26447 whole entry, looked up): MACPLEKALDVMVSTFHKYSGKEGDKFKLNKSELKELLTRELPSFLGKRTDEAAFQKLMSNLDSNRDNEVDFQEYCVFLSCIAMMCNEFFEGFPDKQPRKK
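Material: S100A4 monomer protein / Buffer or medium: 50 mM HEPES pH 7.2, 10 mM CaCl2, 100 mM KCl / Times: 5 min incubation before reading / Benchmarks: neutral control DMSO, positive control TFP / Reagent: labelled myosin peptide probe, 5 nM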
Ecoli rRNA inh: reduced GFP signal of wild-type E. coli, primary screen, bacterial rRNA inhibitor project, GFP/RFP fluorescence, OD600, single point | GFP signal change (wild-type ribosome), % (no concentration beside the values) | E. coli WT GFP vs humanized-ribosome RFP mutants, 24 h; active compounds read low; DMSO median 0, no signal -100 | 350,000 tested, 1.6% active;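 active means significant combined selectivity score with lowered wild-type GFP, culture density cut under 30%, mutant RFP and density less affected; inactive means any of these conditions unmet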
ERAP1 inh: human ERAP1 aminopeptidase inhibitors, primary screen, biochemical, single point, plate reader. 340,000 tested, 0.15% active. recombinant ERAP1, Leu-AMC fluorescence, 60 min. inhibition, % at 10.7 µM;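 active means mean replicate inhibition of at least 30%, or all replicates individually reaching that 30% level; inactive means mean below 30% and not every replicate reaching it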;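 further: 0% = neutral control wells and 100% = L-leucinethiol positive control wells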
AF4-AF9 inh: inhibitors of AF4 peptide binding to AF9, primary screen, biochemical, AlphaScreen, biotin-AF4 peptide, FLAG-AF9, single point; Protein AF-9 (Homo sapiens), P42568; inhibition, % at 10 µM; AID 651704, 2012; 350,000 tested, 0.47% active;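 active means every replicate reaching a set inhibition limit, whatever the replicate mean, cut at about 25% in these data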;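 further: 0% = plate neutral control median and 100% = total signal loss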
SIRT5 inh: SIRT5 desuccinylase inhibitors, primary screen, biochemical, fluorescence imaging, single point, set 5; inhibition, % at 15 µM; Purified SirT5, succinyl-peptide AMC, trypsin-coupled fluorescence; 330,000 tested, 1.1% active; NAD-dependent protein deacylase sirtuin-5, mitochondrial (Homo sapiens), Q9NXA8; in the data active means inhibition above about 15%
Target sequence (Q9NXA8 whole entry, looked up): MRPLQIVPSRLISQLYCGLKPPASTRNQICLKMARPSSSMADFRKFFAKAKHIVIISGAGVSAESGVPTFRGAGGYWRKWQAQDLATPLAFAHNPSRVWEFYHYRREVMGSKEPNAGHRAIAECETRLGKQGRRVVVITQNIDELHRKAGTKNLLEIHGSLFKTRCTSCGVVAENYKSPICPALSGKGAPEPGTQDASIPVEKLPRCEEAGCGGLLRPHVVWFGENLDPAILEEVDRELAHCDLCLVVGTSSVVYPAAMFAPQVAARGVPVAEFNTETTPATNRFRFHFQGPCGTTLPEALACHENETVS
E-selectin induc: E-selectin induction in HUVECs, primary screen, imaging, HUVEC, immunofluorescence imaging, single point | 260,000 tested, 0.37% active | activation, % at 7.58 µM | normalized: neutral wells 0, TNF-alpha wells 100 | P16581;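 active means mean E-selectin-positive cell signal at least 10% of the positive control, reached in at least 60% of replicates, without over 20% cell loss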
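Assay system: HUVEC, human umbilical vein endothelial cells / Amount: 3,000 HUVEC/well / Controls: TNF-alpha positive control, DMSO neutral control / Compound dosing: single concentration / Medium: EGM-2 over gelatin coat / Evaluation: percent E-selectin-positive cells / Signal: immunofluorescence imaging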
The depositor's hits bear a star; . = not tested or not shown. An excerpt weighted towards active compounds, which were near 3.4% of everything screened.

SMILES	S100A4 inh HTS	Ecoli rRNA inh	ERAP1 inh	AF4-AF9 inh	SIRT5 inh	E-selectin induc
CCCC(=O)Nc1ccc2c(c1)C(=O)N(C)[C@@H]1CC[C@H](CC(=O)NCCN3CCCCC3)O[C@H]1CO2	.	1.1	.	-2.7	.	0.0
Cc1ccc(S(=O)(=O)N[C@@H]2CC[C@H](CCn3cc(C(C)C)nn3)O[C@H]2CO)cc1	-30.8	2.6	1.5	-0.1	1.2	-0.9
CC(=O)C12OC1CC1C3CCC4=CC(=O)CCC4(C)C3CCC12C (centres undefined)	2.2	-23.2*	-8.2	-5.0	1.3	.
COc1ccc(NC(=O)Nc2cccc([N+](=O)[O-])c2)cc1Cl	2.5	-42.8	-36.1	-0.6	-7.4	0.2
CNC[C@@H]1OCCCC[C@@H](C)Oc2ccc(NC(=O)Nc3ccc(C(F)(F)F)cc3)cc2C(=O)N([C@@H](C)CO)C[C@H]1C	9.3	-50.8	2.4	6.7	5.1	-0.1
COc1ccc(C(=O)NCC(=O)N/N=C/c2cccnc2)cc1OC	3.5	9.2	-1.7	1.5	-0.2	.
CC(C)NC(=O)Nc1ccc2c(c1)C(=O)N(C)[C@@H]1CC[C@@H](CC(=O)NCC(F)(F)F)O[C@@H]1CO2	.	2.5	.	.	.	104.9*
C[C@H](CO)N1C[C@H](C)[C@@H](CN(C)C)Oc2ccc(NC(=O)Nc3ccccc3)cc2CC1=O	-3.6	6.9	4.0	0.2	-2.8	-6.7
COc1ccccc1NC(=O)N[C@@H]1CC[C@H](CCNS(=O)(=O)c2ccc(C)cc2)O[C@H]1CO	1.3	2.8	-0.9	-5.4	-3.5	-0.4
Cc1cc(C(=O)N2CCC(Cc3ccccc3)CC2)ccc1[N+](=O)[O-]	2.2	-31.0*	5.1	3.1	1.1	.
O=C(CNCc1ccc(Cl)cc1)Nc1ccc(C(=O)N2CCCCCC2)cc1	-3.0	-29.7*	1.0	3.0	-7.6	.
O=C(NCc1cccc(C(F)(F)F)c1)C1CC(c2ccccc2[N+](=O)[O-])=NO1 (centres undefined)	2.9	-33.0*	-4.4	-18.9	-5.6	0.1
CCCC[C@@H]1CNCCN1CCc1cccc2ccccc12	-1.5	-20.2*	1.0	11.4	-1.0	0.0
O=C(O)COc1ccc(/C=C2\SC(=Nc3ccccc3)N(c3ccccc3)C2=O)cc1	5.2	5.3	-1.0	-0.3	-4.7	0.4
CN1c2ccc(C3=CCCCC3)cc2[C@@H]2[C@@H](CCN2C(=O)C2CCC2)[C@@H]1CO	3.7	-14.9	2.7	28.4*	1.8	0.3
COc1ccc(/C=N\NC(=O)c2ccc(-c3ccccc3)cc2)cc1COC(C)=O	-2.1	-25.1*	1.8	-6.9	-3.0	.
CCCCCn1c(CCNC(=O)c2cccs2)nc2ccccc21	3.1	-30.1*	-0.7	11.7	1.0	.
Cc1[nH]n(-c2cccc(Cl)c2)c(=O)c1C=NCC(C)C	-2.2	-20.9*	-1.0	1.0	1.5	0.1
C[C@@H]1CN([C@H](C)CO)C(=O)CCCn2cc(nn2)CO[C@H]1CN(C)S(=O)(=O)c1ccc(Oc2ccccc2)cc1	1.7	4.0	1.4	0.2	-1.2	0.2
CCCn1c(=N)n(CC(O)COc2ccc(C)cc2)c2ccccc21 (centres undefined)	-3.5	-26.1*	-2.5	2.8	-2.8	.
